From PMC8757366 (ACS Omega, 2021)
Square brackets hold non-standard residues; d marks the D form. Peptide text beside a SMILES is read from it. * marks the point of attachment. Phe(3,4-(OMe)2) = COc1ccc(C[C@H](N)C(=O)O)cc1OC; Phe(F5) = N[C@@H](Cc1c(F)c(F)c(F)c(F)c1F)C(=O)O; Lys(Et,iPr) = CCN(CCCC[C@H](N)C(=O)O)C(C)C; Cha = N[C@@H](CC1CCCCC1)C(=O)O; Nicotinoyl = O=C(c1cccnc1)*; X1 = Nc1cc(C(=O)*)ccc1Br

Key:
CBX5 (HP1α) chromodomain = CBX5 (HP1α) chromodomain (Homo sapiens, UniProt P45973); experiment: Isothermal titration calorimetry; format: binding; details: for Kd: CBX5 ITC Kd, 25 °C
Chain of CBX5 (HP1α) chromodomain (P45973 18-75): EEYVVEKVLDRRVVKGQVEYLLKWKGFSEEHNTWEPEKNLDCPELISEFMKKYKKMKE
How it was run: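 Run at 25 °C in 25 mM Tris–HCl pH 7.5, 150 mM NaCl, 2 mM β-mercaptoethanol. His-tagged chromodomain expressed in E. coli and purified by Ni affinity and size exclusion; concentration by Edelhoch method. Typically 50 μM protein with 0.5 mM compound or 100 μM with 1.0 mM, always 10:1. One 0.2 μL injection, then 26 × 1.5 μL at 180 s spacing; first point deleted; one-site fit. Mean ± SD of at least two replicates.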

CBX5 chromodomain = CBX5 chromodomain (Homo sapiens, UniProt P45973); experiment: TR-FRET competition assay, CBX5; format: binding; details: for affinity improvement toward CBX5 over UNC5191 by TR-FRET: compared to UNC5191; for selectivity for CBX5 over CBX7: from TR-FRET IC50 values
Chain of CBX5 chromodomain (P45973 18-75): as above
How it was run: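 Competition of biotinylated peptide tracer P42 from His-tagged chromodomain: CBX5 30 nM with 30 nM tracer, MPP8 25 nM with 50 nM tracer. Detection with 10 nM ULight-anti-6xHis and 2 nM Eu-streptavidin in 20 mM Tris pH 7.5, 150 mM NaCl, 0.05% Tween 20, 2 mM DTT. 1 h equilibration in dark; 665/615 nm ratio. 0–100% scale against DMSO and 100 μM UNC5241. Four-parameter IC50 fit; mean ± SD of three replicates.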

Row | Compound | Kd (CBX5 (HP1α) chromodomain; one site binding model) | affinity improvement toward CBX5 over UNC5191 by TR-FRET (CBX5 chromodomain) | selectivity for CBX5 over CBX7 (CBX5 chromodomain) | other results
1 | CCN(CCCC[C@H](NC(=O)[C@H](CC(C)C)NC(=O)[C@H](C)NC(=O)[C@H](Cc1ccccc1)NC(=O)c1cccnc1)C(=O)N[C@@H](CO)C(N)=O)C(C)C [UNC5191, N-((8S,11S,14S,17S)-8-(((S)-1-Amino-3-hydroxy-1-oxopropan-2-yl)carbamoyl)-3-ethyl-11-isobutyl-2,14-dimethyl-10,13,16-trioxo-18-phenyl-3,9,12,15-tetraazaoctadecan-17-yl)nicotinamide] (Nicotinoyl-FAL[Lys(Et,iPr)]S-NH2) | 6930 ± 820 nM | – | – | –
2 | CCN(CCCC[C@H](NC(=O)[C@H](CC(C)C)NC(=O)[C@H](C)NC(=O)[C@H](Cc1c(F)c(F)c(F)c(F)c1F)NC(=O)c1cccnc1)C(=O)N[C@@H](CO)C(N)=O)C(C)C [UNC4869, N-((8S,11S,14S,17S)-8-(((S)-1-Amino-3-hydroxy-1-oxopropan-2-yl)carbamoyl)-3-ethyl-11-isobutyl-2,14-dimethyl-10,13,16-trioxo-18-(perfluorophenyl)-3,9,12,15-tetraazaoctadecan-17-yl)nicotinamide] (Nicotinoyl-[Phe(F5)]AL[Lys(Et,iPr)]S-NH2) | – | about 3 fold | 26 fold | –
3 | CCN(CCCC[C@H](NC(=O)[C@H](CC(C)C)NC(=O)[C@H](C)NC(=O)[C@H](CC1CCCCC1)NC(=O)c1cccnc1)C(=O)N[C@@H](CO)C(N)=O)C(C)C [UNC6383, N-((8S,11S,14S,17S)-8-(((S)-1-Amino-3-hydroxy-1-oxopropan-2-yl)carbamoyl)-18-cyclohexyl-3-ethyl-11-isobutyl-2,14-dimethyl-10,13,16-trioxo-3,9,12,15-tetraazaoctadecan-17-yl)nicotinamide] (Nicotinoyl-[Cha]AL[Lys(Et,iPr)]S-NH2) | – | – | 11 fold | –
4 | CCN(CCCC[C@H](NC(=O)[C@H](Cc1ccc(OC)c(OC)c1)NC(=O)[C@H](C)NC(=O)[C@H](CC1CCCCC1)NC(=O)c1ccc(Br)c(N)c1)C(=O)N[C@@H](CO)C(N)=O)C(C)C [UNC7047, 3-Amino-N-((8S,11S,14S,17S)-8-(((S)-1-amino-3-hydroxy-1-oxopropan-2-yl)carbamoyl)-18-cyclohexyl-11-(3,4-dimethoxybenzyl)-3-ethyl-2,14-dimethyl-10,13,16-trioxo-3,9,12,15-tetraazaoctadecan-17-yl)-4-bromobenzamide] (X1-[Cha]A[Phe(3,4-(OMe)2)][Lys(Et,iPr)]S-NH2) | – | 80 fold | – | IC50 (CBX5 chromodomain): 79 ± 40 nM; Kd (CBX5 (HP1α) chromodomain; mean ± SD of three replicates): 237 ± 68 nM; potency for CBX5 relative to UNC5191 by ITC (CBX5 (HP1α) chromodomain; ITC Kd compared to UNC5191): 30 fold
5 | CCN(CCCC[C@H](NC(=O)[C@H](Cc1ccccc1)NC(=O)[C@H](C)NC(=O)[C@H](Cc1ccccc1)NC(=O)c1cccnc1)C(=O)N[C@@H](CO)C(N)=O)C(C)C [UNC6384, N-((8S,11S,14S,17S)-8-(((S)-1-Amino-3-hydroxy-1-oxopropan-2-yl)carbamoyl)-11-benzyl-3-ethyl-2,14-dimethyl-10,13,16-trioxo-18-phenyl-3,9,12,15-tetraazaoctadecan-17-yl)nicotinamide] (Nicotinoyl-FAF[Lys(Et,iPr)]S-NH2) | 3380 nM | – | – | –
6 | CCN(CCCC[C@H](NC(=O)[C@H](Cc1ccc(OC)c(OC)c1)NC(=O)[C@H](C)NC(=O)[C@H](Cc1ccccc1)NC(=O)c1cccnc1)C(=O)N[C@@H](CO)C(N)=O)C(C)C [UNC6392, N-((8S,11S,14S,17S)-8-(((S)-1-Amino-3-hydroxy-1-oxopropan-2-yl)carbamoyl)-11-(3,4-dimethoxybenzyl)-3-ethyl-2,14-dimethyl-10,13,16-trioxo-18-phenyl-3,9,12,15-tetraazaoctadecan-17-yl)nicotinamide] (Nicotinoyl-FA[Phe(3,4-(OMe)2)][Lys(Et,iPr)]S-NH2) | 1270 nM | – | – | potency for CBX5 relative to UNC6384 by ITC (CBX5 (HP1α) chromodomain; ITC Kd compared to UNC6384): 2 fold
